What all share (assay type): cell-based
The target of data set [1] is T1, Kir3.1/Kir3.4 (Homo sapiens) (UniProt P48549+P48544). Description: Inhibition of GTPgammaS-induced activation of GIRK1/4 (unknown origin) expressed in HEK293 cells assessed as decrease in channel current at 1 uM after 2 mins at -40 mV holding potential by automated patch-clamp electrophysiology assay. The gist of the method:
(§1)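 Whole-cell automated planar patch clamp on HEK-293 cells stably expressing GIRK1/4 (Kir3.1/3.4). Internal solution carries 0.9 mM GTPγS to activate channels; bath switched from 4 mM K+ to high-K+ (25 mM KCl) external, pH 7.4. Step to 60 mV, ramp to −140 mV, 100 ms at −140 mV, ~0.1 Hz; inward current read at −140 mV. After 3 min control, 1 then 10 μM for ~2 min each; K+-free solution baseline; two to three cells.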

In data set [2] the target is T2, hERG (KCNH2) (Homo sapiens, UniProt Q12809). Description: Inhibition of human ERG expressed in HEK293 cells assessed as decrease in channel current at 30 uM after 3 mins at -80 mV holding potential by automated patch-clamp electrophysiology assay. The following applies: HEK293 cells that express hERG. The gist of the method: (§2)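 HEK-293 cells stably transfected with hERG (Kv11.1), whole-cell automated planar patch clamp. External solution 4 mM KCl, pH 7.4; internal KCl/KF/EGTA, pH 7.2. Protocol: 100 ms −40 mV reference step, 3 s at 20 mV, then 1 s at −40 mV for the outward tail current. After control, 3, 10, 30 μM cumulative, ~3 min each; amitriptyline 10 μM reference, then wash-out; two or three cells; DMSO ≤0.3% final.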

For data set [3], the target named is T1, Kir3.1/Kir3.4 (Homo sapiens). The experiment in a line: Inhibition of GTPgammaS-induced activation of GIRK1/4 (unknown origin) expressed in HEK293 cells assessed as decrease in channel current at 10 uM after 2 mins at -40 mV holding potential by automated patch-clamp electrophysiology assay. A digest of the protocol:
as §1

Data set [4] addresses T2, hERG (KCNH2). Description: Inhibition of human ERG expressed in HEK293 cells assessed as decrease in channel current at 3 uM after 3 mins at -80 mV holding potential by automated patch-clamp electrophysiology assay. The following applies: HEK293 cells that express hERG. The gist of the method:
as §2

The target of data set [5] is T2, hERG (KCNH2). The experiment in a line: Inhibition of human ERG expressed in HEK293 cells assessed as decrease in channel current at 10 uM after 3 mins at -80 mV holding potential by automated patch-clamp electrophysiology assay. Particulars: HEK293 cells that express hERG. The gist of the method:
as §2

Data set [6] has as its target T3, Kir3.1/Kir3.4 (Homo sapiens, UniProt P48544+P48549).
T3 sequence (P48549 whole entry): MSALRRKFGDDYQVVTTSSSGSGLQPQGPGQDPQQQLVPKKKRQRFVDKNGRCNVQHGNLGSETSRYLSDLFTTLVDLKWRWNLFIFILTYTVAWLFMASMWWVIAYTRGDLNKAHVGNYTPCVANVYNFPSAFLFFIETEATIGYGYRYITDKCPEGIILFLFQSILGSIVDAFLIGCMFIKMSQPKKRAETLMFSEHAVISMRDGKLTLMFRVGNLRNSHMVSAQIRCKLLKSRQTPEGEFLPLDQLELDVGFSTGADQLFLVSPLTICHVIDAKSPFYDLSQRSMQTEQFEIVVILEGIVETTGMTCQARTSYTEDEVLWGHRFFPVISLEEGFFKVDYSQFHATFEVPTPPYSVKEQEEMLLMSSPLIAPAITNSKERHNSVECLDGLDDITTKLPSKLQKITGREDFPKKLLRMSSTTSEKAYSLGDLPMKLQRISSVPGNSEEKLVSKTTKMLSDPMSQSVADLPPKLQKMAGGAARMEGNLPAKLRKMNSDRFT
T3 sequence (P48544 whole entry): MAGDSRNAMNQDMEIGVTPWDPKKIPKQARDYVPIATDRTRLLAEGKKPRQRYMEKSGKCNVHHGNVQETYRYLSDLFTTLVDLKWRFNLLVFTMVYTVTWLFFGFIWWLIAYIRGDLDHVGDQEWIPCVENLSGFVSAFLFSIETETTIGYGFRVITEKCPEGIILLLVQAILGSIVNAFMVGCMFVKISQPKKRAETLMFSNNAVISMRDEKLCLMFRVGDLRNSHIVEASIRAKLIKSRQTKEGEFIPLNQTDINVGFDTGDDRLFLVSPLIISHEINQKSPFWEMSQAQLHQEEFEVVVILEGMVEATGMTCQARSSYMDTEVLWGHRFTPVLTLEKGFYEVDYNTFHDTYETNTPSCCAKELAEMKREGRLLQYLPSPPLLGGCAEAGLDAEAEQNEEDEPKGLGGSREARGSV
Description: Inhibition of GTPgammaS-induced activation of GIRK1/4 (unknown origin) expressed in HEK293 cells assessed as decrease in channel current after 2 mins at -40 mV holding potential by automated patch-clamp electrophysiology assay. The gist of the method:
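HEK-293 cells stably expressing Kir3.1/3.4, grown in MEM with 10% FBS and zeocin, trypsinised and resuspended serum-free. Whole-cell automated planar patch clamp. Internal solution contained 0.9 mM GTPγS. Recordings began in normal external solution (4 mM K+), then switched to high-K+ external solution (25 mM KCl, pH 7.4). Each cycle: step to 60 mV for 100 ms, 500 ms ramp to −140 mV, hold at −140 mV for 100 ms, about 0.1 Hz. Inward current taken from the −140 mV segment. After a 3 min control period, compound was added in rising concentrations, about 2 min each: 1 and 10 μM for screening on 2–3 cells, or 1, 3, 10 and 30 μM on at least 5 cells for IC50. Final DMSO was 0.3% or less. Current in K+-free solution served as baseline. 1 μM propafenone was the reference.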

Among the data in ChEMBL document CHEMBL3865819, “Myrsinane, Premyrsinane, and Cyclomyrsinane Diterpenes from Euphorbia falcata as Potassium Ion Channel Inhibitors with Selective G Protein-Activated Inwardly Rectifying Ion Channel (GIRK) Blocking Effects” (J Nat Prod, 2016) are inhibition and IC50 values, retold here.

T2 sequence (Q12809 whole entry): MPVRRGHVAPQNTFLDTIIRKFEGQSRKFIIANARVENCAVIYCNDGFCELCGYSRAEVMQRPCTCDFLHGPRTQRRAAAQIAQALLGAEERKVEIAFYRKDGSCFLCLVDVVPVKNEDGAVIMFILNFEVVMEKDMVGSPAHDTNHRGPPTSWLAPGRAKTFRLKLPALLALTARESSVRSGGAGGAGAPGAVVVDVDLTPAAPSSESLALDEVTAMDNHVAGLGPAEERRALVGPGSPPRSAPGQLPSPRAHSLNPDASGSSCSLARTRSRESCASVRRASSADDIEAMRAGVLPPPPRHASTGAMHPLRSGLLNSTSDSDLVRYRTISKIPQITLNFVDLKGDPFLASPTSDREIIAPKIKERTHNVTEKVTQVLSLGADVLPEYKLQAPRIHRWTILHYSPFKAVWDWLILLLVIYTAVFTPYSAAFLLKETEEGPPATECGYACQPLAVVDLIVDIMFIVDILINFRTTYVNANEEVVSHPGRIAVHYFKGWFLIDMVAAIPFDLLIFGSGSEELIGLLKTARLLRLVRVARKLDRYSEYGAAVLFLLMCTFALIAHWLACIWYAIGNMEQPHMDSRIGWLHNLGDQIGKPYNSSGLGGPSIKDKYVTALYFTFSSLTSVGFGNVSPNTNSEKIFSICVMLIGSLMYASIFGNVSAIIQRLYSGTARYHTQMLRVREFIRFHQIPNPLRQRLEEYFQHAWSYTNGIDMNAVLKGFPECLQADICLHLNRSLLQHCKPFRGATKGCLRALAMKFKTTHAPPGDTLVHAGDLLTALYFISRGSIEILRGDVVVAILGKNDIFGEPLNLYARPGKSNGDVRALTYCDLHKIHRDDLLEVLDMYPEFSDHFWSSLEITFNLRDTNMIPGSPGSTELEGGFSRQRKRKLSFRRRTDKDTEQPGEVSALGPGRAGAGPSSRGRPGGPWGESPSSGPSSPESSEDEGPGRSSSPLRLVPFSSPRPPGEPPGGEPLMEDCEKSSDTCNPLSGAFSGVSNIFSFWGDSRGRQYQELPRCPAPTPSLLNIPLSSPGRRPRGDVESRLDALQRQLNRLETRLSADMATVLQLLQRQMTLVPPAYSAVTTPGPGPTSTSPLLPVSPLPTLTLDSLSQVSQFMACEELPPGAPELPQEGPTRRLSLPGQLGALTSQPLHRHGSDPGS

For the compound `CCC(C)C(=O)O[C@H]1C(=O)[C@@]23CO[C@@](C)([C@H](OC(C)=O)[C@@]4(OC(C)=O)C[C@H](C)[C@H](OC(=O)c5cccnc5)[C@@H]4[C@H]2OC(C)=O)[C@@H]3[C@@H]2[C@H]1C[C@]2(C)OC(C)=O` (stereo not given in full), the inhibition in data set [1] came to 31%; in data set [3], 72%. In data set [2], the inhibition at 0.05 h, 30 µM was 25%. For the same compound, the inhibition at 0.05 h, 3 µM in data set [4] amounted to 4%. Besides, the inhibition at 0.05 h, 10 µM in data set [5] worked out at 14%. Moreover, the IC50 in data set [6] was 4.9 µM.

As for `CC(=O)O[C@@H]1[C@H]2[C@@H](OC(=O)c3ccccc3)[C@@H](C)C[C@]2(OC(C)=O)[C@@H](OC(C)=O)[C@]2(C)OC[C@]13C(=O)C=C[C@H](C(C)(C)OC(C)=O)[C@@H]23`, the inhibition in data set [1] was determined as 43%; in data set [3], 83%. The inhibition at 0.05 h, 30 µM in data set [2] is 39%. The inhibition at 0.05 h, 3 µM in data set [4] worked out at 9%. Moreover, the inhibition at 0.05 h, 10 µM in data set [5] was 20%. Moreover, the IC50 in data set [6] was found to be 2.5 µM.

In the case of `CCC(=O)O[C@@H]1[C@@H]2[C@@H](OC(C)=O)[C@@]34CO[C@@](C)([C@H](OC(C)=O)[C@@]2(OC(C)=O)C[C@@H]1C)[C@@H]3[C@@H](C(C)(C)OC(C)=O)C=CC4=O`, the inhibition was 24% in data set [1] and 62% in data set [3]. Moreover, the inhibition at 0.05 h, 30 µM in data set [2] was 18%. Besides, the inhibition at 0.05 h, 3 µM in data set [4] amounted to 5%. In data set [5], the inhibition at 0.05 h, 10 µM worked out at 13%. Further, the IC50 in data set [6] was 6.7 µM.

As for `CC(=O)O[C@@H]1[C@H]2[C@@H](OC(=O)C(C)C)[C@@H](C)C[C@]2(OC(C)=O)[C@@H](OC(C)=O)[C@]2(C)OC[C@]13C(=O)C=C[C@H](C(C)(C)OC(C)=O)[C@@H]23` [EUPHORBIAPROLIFERIN C], the inhibition turned out to be 34% in data set [1] and 69% in data set [3]. In data set [2], the inhibition at 0.05 h, 30 µM is 16%. Moreover, the inhibition at 0.05 h, 3 µM in data set [4] came out at 0%. Also, in data set [5], the inhibition at 0.05 h, 10 µM worked out at 4%. Moreover, the IC50 in data set [6] is 4.7 µM.

Take `CC(=O)O[C@@H]1[C@H]2[C@@H](OC(=O)C(C)C)[C@@H](C)C[C@]2(OC(C)=O)[C@@H](OC(C)=O)[C@]2(C)OC[C@]13C(=O)[C@H](OC(C)=O)[C@@H]1C[C@](C)(OC(C)=O)[C@@H]1[C@@H]23`: the inhibition in data set [1] was found to be 28%; in data set [3], 61%. The inhibition at 0.05 h, 30 µM in data set [2] was 23%. For the same compound, the inhibition at 0.05 h, 3 µM in data set [4] is 8%. The inhibition at 0.05 h, 10 µM in data set [5] was found to be 16%. The IC50 in data set [6] stood at 9.7 µM.
